The nature of data set [1]: folding enthalpy; higher = less favourable; fluorescence melt of hairpins on a sequencing array, two-state fit. The conditions noted are these: sodium 0.088 M. Summed up: (§1)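 Cy3 signals were normalised both to pre-quench Cy3 and to control constructs. They came from library hairpins carrying annealed Cy3 and quencher oligos on a sequenced MiSeq flow cell, imaged in 50 mM Na-HEPES pH 8.0, 25 mM NaCl, in 2.5 °C steps up to 60 °C. Bootstrapped two-state fits gave melting temperature and folding enthalpy, and four replicates were combined by inverse variance. Fitted temperatures were then raised by 9.35 °C to match UV melts.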

Data set [2] can be described thus: melting temperature; fluorescence melt of hairpins on a sequencing array, two-state fit, raised by 9.35 °C to match UV melts. As to conditions: sodium 0.088 M. In outline: as §1

For 37 sequences, folding enthalpy and Tm results are on record in the array DNA melting data of Ke et al. (doi:10.1101/2024.01.08.574731).

As for GTCCCGCGAAAGCGCGAC (((.(((....))).))), the folding enthalpy in data set [1] is -21.4 kcal/mol. Further, in data set [2], the Tm worked out at 49.5 °C.

Consider GTTCTTGGAAACAAGGAC ((.((((....)))).)), for which the folding enthalpy in data set [1] was -23.9 kcal/mol. In addition, the Tm in data set [2] was found to be 44.6 °C.

Turning to GGCGAAGGAAACTCCGCC ((((.((....)).)))), the folding enthalpy in data set [1] was -34.4 kcal/mol. Further, the Tm in data set [2] stood at 51.1 °C.

GGAAAGCCGAAAGGCTCC (((..(((....)))))): the folding enthalpy in data set [1] was -11.2 kcal/mol. Also, the Tm in data set [2] worked out at 42.2 °C.

Turning to GGCGCCACGAAAGTGGCC (((..(((....)))))), the folding enthalpy in data set [1] is -6.73 kcal/mol. Further, in data set [2], the Tm amounted to 48.8 °C.

On to GCATTAGAAATAATGC ((((((....)))))), for which the folding enthalpy in data set [1] is -24.5 kcal/mol. For the same sequence, in data set [2], the Tm was 48.2 °C.

Turning to GCGGTGGGCCGC ((((....)))), in data set [1], the folding enthalpy was -13.9 kcal/mol. The Tm in data set [2] came to 65.8 °C.

Consider GCGCCGCGAAAGCAGTGC ((.(.((....)).).)), for which the folding enthalpy in data set [1] is -19.4 kcal/mol. Further, in data set [2], the Tm is 53.5 °C.

As to GCTTGCGAAAGCAGAGC ((((((....))).))), in data set [1], the folding enthalpy is -18.6 kcal/mol. Also, the Tm in data set [2] worked out at 52.7 °C.

In the case of GCACGCGAAAGCGACTGC ((((((....)))..))), the folding enthalpy in data set [1] was -12.6 kcal/mol. For the same sequence, in data set [2], the Tm was found to be 43.8 °C.

Regarding GTCGATACGAAAGTAGAC (((..(((....)))))), in data set [1], the folding enthalpy is -20.3 kcal/mol. In addition, the Tm in data set [2] came to 35.8 °C.

Regarding GCCGGGCGAAAGCCGTGC ((..(((....)))..)), in data set [1], the folding enthalpy was -13.7 kcal/mol. The Tm in data set [2] turned out to be 50.2 °C.

Consider GGCAATGGAAACATTGCC (((((((....))))))), for which the folding enthalpy in data set [1] was -42.1 kcal/mol. The Tm in data set [2] is 67 °C.

Consider GTGCAAGCGAAAGCTCAC (((..(((....)))))), for which, in data set [1], the folding enthalpy was -13.4 kcal/mol. In addition, the Tm in data set [2] is 42.9 °C.

Take GGACTGGGAAACCGGTCC ((((.((....)).)))): in data set [1], the folding enthalpy was -39.9 kcal/mol. The Tm in data set [2] is 58.6 °C.

On to GGTCCTGGAAACAGGGCC ((.((((....)))).)), for which the folding enthalpy in data set [1] is -46.3 kcal/mol. Besides, in data set [2], the Tm turned out to be 60.8 °C.

In the case of GTGTGGGGAAACCCATGC (..((((....))))..), in data set [1], the folding enthalpy is -21.5 kcal/mol. The Tm in data set [2] is 43.1 °C.

Turning to GTTCACGAAAGTGAAAAC ((((((....)))..))), in data set [1], the folding enthalpy is -11.7 kcal/mol. For the same sequence, in data set [2], the Tm amounted to 40.5 °C.

On to GATCTCAACAGAGATC ((((((....)))))), for which, in data set [1], the folding enthalpy is -44.3 kcal/mol. Moreover, the Tm in data set [2] is 54.9 °C.

Turning to GTACCGGGAAACTGGTAC (((((.(....).))))), the folding enthalpy in data set [1] was -33.2 kcal/mol. In addition, the Tm in data set [2] came out at 51.4 °C.

On to GCACTTGGAAACGAGTGC (((((.(....).))))), for which the folding enthalpy in data set [1] is -54.9 kcal/mol. Further, in data set [2], the Tm amounted to 54.1 °C.

For GGATGGGGAAACCCATTC (.(((((....))))).), the folding enthalpy in data set [1] is -22 kcal/mol. Further, in data set [2], the Tm was 47.5 °C.

As to GATCAAGGTTTTGATC ((((((....)))))), the folding enthalpy in data set [1] was -29.7 kcal/mol. The Tm in data set [2] was 45.1 °C.

Consider GGACTGGGAAACTGGTCC ((((..(....)..)))), for which the folding enthalpy in data set [1] is -25 kcal/mol. Also, the Tm in data set [2] came to 45.5 °C.

As to GGATTCGGAAACGAACCC ((.((((....)))).)), the folding enthalpy in data set [1] was -25.6 kcal/mol. Moreover, the Tm in data set [2] is 45.6 °C.

Regarding GTCCTGCGAAAGCAGAC (((.(((....)))))), in data set [1], the folding enthalpy is -12.1 kcal/mol. The Tm in data set [2] came to 47.4 °C.

Regarding GTCATACGAAAGTAAGAC (((.(((....))).))), in data set [1], the folding enthalpy was -25.6 kcal/mol. Besides, the Tm in data set [2] was found to be 43.5 °C.

For GCGAATCTCGC ((((...)))), the folding enthalpy in data set [1] is -19.7 kcal/mol. In addition, the Tm in data set [2] is 47.4 °C.

GGGAGAGGAAACTCTTCC ((.((((....)))).)): the folding enthalpy in data set [1] was -30.7 kcal/mol. Further, the Tm in data set [2] is 45.5 °C.

As to GAAAGTGAAAACTTTC ((((((....)))))), the folding enthalpy in data set [1] was -27.2 kcal/mol. In data set [2], the Tm stood at 47.7 °C.

Take GTCCACGGAAACATGGAC (((((.(....).))))): in data set [1], the folding enthalpy was -25.5 kcal/mol. Besides, the Tm in data set [2] worked out at 43.2 °C.

On to GATCAAGAGTTTGATC ((((((....)))))), for which the folding enthalpy in data set [1] is -29.6 kcal/mol. The Tm in data set [2] was found to be 41.4 °C.

GCCGTCGAAAGACAAGGC ((((((....)))..))): in data set [1], the folding enthalpy is -32.8 kcal/mol. Moreover, in data set [2], the Tm is 55.2 °C.

With GCAGCGGGAAACCACCGC ((.(.((....)).).)), the folding enthalpy in data set [1] was -14.2 kcal/mol. Besides, the Tm in data set [2] was 39.8 °C.

As for GATCTCGCGAAAGCGATC (((..(((....)))))), in data set [1], the folding enthalpy is -5.91 kcal/mol. For the same sequence, the Tm in data set [2] was found to be 28.1 °C.

With GGTCGACGAAAGTCACC (((.(((....)))))), the folding enthalpy in data set [1] was -16.2 kcal/mol. In data set [2], the Tm was 50.9 °C.

For the sequence GCGTTGTGACGC ((((....)))), in data set [1], the folding enthalpy was -31.6 kcal/mol. In addition, in data set [2], the Tm was 59 °C.
